TAAR1 agonist: human TAAR1 agonists, primary screen, Fluo-8 calcium fluorescence, CHO RD-HGA16 cells; vehicle wells 0%, saturating PEA agonist 100%; 0.99% of 360,000 active; AID 624467, 2012; Trace amine-associated receptor 1 (Homo sapiens), Q96RJ0; activation, % at 3 µM;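 active = activation above the mean activation of all test compounds in the run plus 3 SD, cut at about 38% in these data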
Target sequence (Q96RJ0 whole entry, looked up): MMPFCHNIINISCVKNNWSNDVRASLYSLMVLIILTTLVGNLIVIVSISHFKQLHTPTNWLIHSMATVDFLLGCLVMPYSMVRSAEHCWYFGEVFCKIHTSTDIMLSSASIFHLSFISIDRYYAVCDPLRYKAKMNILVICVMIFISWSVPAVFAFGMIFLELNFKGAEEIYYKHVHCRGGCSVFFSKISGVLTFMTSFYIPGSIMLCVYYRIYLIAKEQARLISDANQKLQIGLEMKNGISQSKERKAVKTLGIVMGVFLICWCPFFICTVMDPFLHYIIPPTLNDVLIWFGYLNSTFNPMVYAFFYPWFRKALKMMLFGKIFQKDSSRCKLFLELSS
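Test system: RD-HGA16 (CHO) cells co-expressing Gα16 and hTAAR1 / Benchmarks: DMSO vehicle as 0%, PEA at EC100 as 100% / Repeats: no replicates (n 1) / Measure: % activation from peak over basal fluorescence ratio, DMSO-to-PEA scaled / Timing: 17-24 h plating, Fluo-8 75 min 37 °C, 30 min RT / Technique: kinetic Fluo-8 calcium fluorescence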
NS3 helicase inh: inhibitors of HCV NS3 helicase, primary screen, biochemical, Cy5 molecular beacon fluorescence; Hepatitis C virus NS3 helicase; NS3 helicase DNA unwinding; inhibition, % at 10.9 µM; 0.56% of 290,000 active;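 active = inhibition above the mean of all tested compounds plus 3 SD, set per campaign, cut at about 35% in these data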
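Control set: DMSO versus 110 µM thioflavine S; Material: NS3 helicase fragment of HCV; Measured by: Cy5 fluorescence at 0 and 60 min, beacon hairpin quenching; Read-out basis: percent inhibition from t60/t0 fluorescence ratio; Times: reaction time 60 min, 25 °C; Repeats: single replicate; Compound dosing: single dose, 10.9 µM nominal final, DMSO 0.8% final.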
rCAG RNA binder: binders of r(CAG) RNA repeats, primary screen, biochemical, fluorescence | r(CAG) RNA repeat, TO-PRO-1 dye displacement fluorescence | inhibition, % at 3 µM | 1.3% of 370,000 active | AID 651821, 2012;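 active = inhibition above the plate cutoff, the mean of all test compounds on that plate plus 3 SD, cut at about 35% in these data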;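 note: higher means more dye released from RNA so lower well fluorescence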
TAAR1 antag: human TAAR1 antagonists, primary screen, Fluo-8 calcium fluorescence, CHO RD-HGA16 cells; Trace amine-associated receptor 1 (Homo sapiens), Q96RJ0; antagonist; inhibition, % at 3 µM; 1.5% of 360,000 active;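 active = inhibition above a per-plate cutoff, the mean inhibition of test compounds on that plate plus 3 SD, cut at about 49% in these data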
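System: RD-HGA16 CHO cells with stable hTAAR1 and Gα16 | Probe or stimulus: EC80 β-phenethylamine stimulus | Dosing: 3 µM, single point | Times: Dye loading 75 min at 37 °C, then 30 min room temperature | Measured by: Fluo-8 calcium-sensitive fluorescence | Read-out basis: % inhibition of agonist calcium response | Replicates: n of 1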
HCV core dimer: inhibitors of HCV core protein dimerization, primary screen, biochemical, TR-FRET, high-throughput; TR-FRET GST/Flag-core106 dimerization, 1536-well; inhibition, % at 5 µM; 0.33% of 300,000 active; AID 1899, 2009;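 active = inhibition above the mean of all tested compounds plus 3 SD, set per screening campaign, cut at about 45% in these data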
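Material: GST/Flag-tagged HCV core106 proteins. Incubation: 4 h, 22.5 °C incubation. Read-out basis: inhibition (%) from 671 over 617 nm ratio. Measured by: TR-FRET, excitation 340 nm, emission 617 and 671 nm.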
Each line names hits and unclear results; the compound was inactive in the other large screens. Shown are actives, neighbours in structure and some others; about 3.7% of the full set was active somewhere.

O=C(/C=C/c1ccccc1)Nc1cccc(C(=O)NCCCCc2ccccc2)c1	TAAR1 antag 67.0 (no result: NS3 helicase inh, HCV core dimer)
COC(=O)/C=c1/s/c(=C(\C#N)C(=O)NCc2ccco2)n(-c2ccc(C)cc2)c1=O	HCV core dimer 56.9
O=C(Nc1cccc(S(=O)(=O)NC2=NCCC2)c1)c1cc(-c2ccccn2)nc2ccccc12	TAAR1 antag 51
COc1ccc(C(=O)Nc2cccc(-c3csc(C)n3)c2)cc1S(=O)(=O)N1CCCC1	TAAR1 antag 52.3 (no result: NS3 helicase inh, HCV core dimer)
CC(=O)c1ccc(NC(=S)NC(=O)/C=C/c2ccc(F)cc2)cc1	none (no result: TAAR1 agonist, rCAG RNA binder, TAAR1 antag)
CC(C)(C)OC(=O)N1CCCC(C(=O)Nc2cccc(C(=O)NCCc3ccccc3)c2)C1 (stereo not drawn)	TAAR1 antag 48.5 (no result: NS3 helicase inh, HCV core dimer)
O=C(NCCCc1ccccc1)c1cccc(NC(=O)c2ccccc2)c1	none (no result: NS3 helicase inh, HCV core dimer)
Clc1ccc(Cn2c(/C=C/c3ccco3)nc3ccccc32)cc1	HCV core dimer 58
COC(=O)/C=c1/s/c(=C(/C#N)C(=O)N2CCOCC2)n(-c2ccccc2)c1=O	none
Cc1ccccc1N(CC(=O)Nc1ccccc1C(=O)O)S(C)(=O)=O	none
COC(=O)[C@]12C[C@H](CC(=O)N3CCC(c4ccccc4)CC3)C(=O)N(Cc3ccc(Cl)cc3Cl)C1=C[C@H](C(C)C)O[C@@H]2C1CC1	none (no result: TAAR1 agonist, NS3 helicase inh, TAAR1 antag, HCV core dimer)
COc1ccc(C(=O)Nc2ccc(-c3ccc(C)o3)cc2)cc1S(=O)(=O)N1CCOCC1	TAAR1 antag 67.8
O=C(Nc1ccc2c(c1)OCO2)c1cccc2c1C(=O)N(Cc1cccnc1)C2	HCV core dimer 54
CCN(CC)CCN1C(=O)C(O)=C(C(=O)c2cc3ccccc3o2)C1c1cccnc1 (stereo not drawn)	none
O=C(NCC1CCN(C(=O)C(=O)c2cc3ccccc3o2)CC1)c1ccncc1	none (no result: NS3 helicase inh, HCV core dimer)
COc1ccc(N(C)S(=O)(=O)c2cccc(C(=O)OCC(=O)N3CC(C)CC(C)C3)c2)cc1 (stereo not drawn)	TAAR1 antag 54 (no result: NS3 helicase inh, HCV core dimer)
CCOc1cccc(C2C(C(=O)c3ccc(C)o3)=C(O)C(=O)N2Cc2ccncc2)c1 (stereo not drawn)	none
O=C(Nc1cccc(Cl)c1N1CCOCC1)c1ccco1	none
Cc1ccsc1CN(C)CC(=O)Nc1ccc([N+](=O)[O-])cc1Cl	TAAR1 antag 51.5
CCOC(=O)C1=C(CSc2nc(-c3ccccc3)ccc2C#N)OC(N)=C(C#N)C1c1ccccc1 (stereo not drawn)	HCV core dimer 53
Cc1ccccc1CN1CCCCC(NC(=O)c2ccc(F)cc2F)C1=O (stereo not drawn)	none (no result: TAAR1 agonist, NS3 helicase inh, TAAR1 antag, HCV core dimer)
COc1ccccc1N1CCN(C(=O)c2ccc(COc3cccc4c3OC(C)(C)C4)cc2)CC1	TAAR1 antag 56 (no result: NS3 helicase inh)
O=C(NCCc1ccccc1)C1CCCN(S(=O)(=O)c2cccnc2)C1 (stereo not drawn)	TAAR1 agonist 40
CN(c1ccc(OCC(=O)OCC(=O)Nc2ccc(F)cc2)cc1)S(=O)(=O)c1ccc(Cl)cc1	none
COc1ccc(N(C)S(=O)(=O)c2cccc(C(=O)OCC(=O)NCc3ccccc3OC)c2)cc1	TAAR1 antag 57
COc1ccc(NC(=O)COc2ccc(N(C)S(=O)(=O)c3ccc(Cl)cc3)cc2)cc1OC	TAAR1 antag 61 (no result: NS3 helicase inh)
Cc1occc1-c1nnc(SCC(=O)N[C@@H]2CCc3ccccc32)n1-c1ccccc1	none (no result: TAAR1 agonist, NS3 helicase inh, TAAR1 antag, HCV core dimer)
Cc1ccccc1OCc1nc2ccccc2c(=O)n1/N=C/c1cn[nH]c1-c1ccc(Br)cc1	none
CCN(CC)S(=O)(=O)c1ccc2oc(SCc3ccc(F)cc3)nc2c1	TAAR1 antag 55
CC(C)C[C@H]1COc2cc(F)ccc2S(=O)(=O)N1C	none (no result: TAAR1 agonist, NS3 helicase inh, TAAR1 antag, HCV core dimer)
COC(=O)[C@]12C[C@H](CC(=O)N3CCN(C(=O)c4ccco4)CC3)C(=O)N(Cc3cccc4ccccc34)C1=C[C@H](C1CCCC1)O[C@@H]2C	none (no result: TAAR1 agonist, NS3 helicase inh, TAAR1 antag, HCV core dimer)
O=C(NCCc1ccccc1F)c1ccc(Sc2ccccc2Cl)c([N+](=O)[O-])c1	none (no result: TAAR1 agonist, NS3 helicase inh, TAAR1 antag, HCV core dimer)
CC(C)(C)OC(=O)C[C@H]1C/C=C\C[C@@H](CC(=O)N(CCO)Cc2ccccc2)C(=O)N[C@@H](c2ccccc2)COC1=O	none (no result: NS3 helicase inh, HCV core dimer)
